# Screening data: PubChem, The Scripps Research Institute Molecular Screening Center
# Compounds with a hit are over-represented: about 3.9% of the library has one in this group of screens.
# OX1R antag-1: blocks the human orexin 1 receptor; O43613; 330,000 tested, 1.8% active; OX1R-expressing cells, FRET antagonist read-out; AID 485270; inhibition, % at 6.6 µM; in the data active = inhibition mostly above about 38%, no sharp cut-off; inactive = mostly below about 40%
# Target sequence (O43613 whole entry, looked up): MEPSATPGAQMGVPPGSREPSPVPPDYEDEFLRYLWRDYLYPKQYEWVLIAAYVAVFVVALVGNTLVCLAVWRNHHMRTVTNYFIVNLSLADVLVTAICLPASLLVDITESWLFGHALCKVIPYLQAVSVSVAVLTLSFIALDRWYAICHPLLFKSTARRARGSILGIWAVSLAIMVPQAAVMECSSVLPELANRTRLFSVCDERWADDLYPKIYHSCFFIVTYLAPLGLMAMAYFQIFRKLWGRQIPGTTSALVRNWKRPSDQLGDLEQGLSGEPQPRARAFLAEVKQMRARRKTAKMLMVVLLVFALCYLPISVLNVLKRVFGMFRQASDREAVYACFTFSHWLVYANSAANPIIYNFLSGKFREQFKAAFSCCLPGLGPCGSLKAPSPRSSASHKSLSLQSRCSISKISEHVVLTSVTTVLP
# CHO parental Ca: signal in parental CHO cells, OX1R antagonist counter-screen | parental CHO-K1, ATP-induced calcium, Fluo-8 fluorescence | inhibition, % at 5.6 µM | 330,000 tested, 0.63% active;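 active = inhibition above that plate's mean sample inhibition plus 3 SD, cut at about 26% in these data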
#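 Test system: untransfected parental CHO cell line. Compound: one dose, 5.6 µM nominal. Detection: intracellular calcium via Fluo-8 no-wash fluorescent dye. Measure: % inhibition. Benchmarks: ATP-challenged DMSO wells low, unchallenged DMSO wells high.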
# TAAR1 antagonist: human TAAR1 antagonism; AID 624466; inhibition, % at 3 µM; 360,000 tested, 1.5% active; CHO RD-HGA16 TAAR1, Fluo-8 calcium fluorescence, antagonist; Q96RJ0;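 active = inhibition above a per-plate cutoff, the mean inhibition of test compounds on that plate plus 3 SD, cut at about 49% in these data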
# Target sequence (Q96RJ0 whole entry, looked up): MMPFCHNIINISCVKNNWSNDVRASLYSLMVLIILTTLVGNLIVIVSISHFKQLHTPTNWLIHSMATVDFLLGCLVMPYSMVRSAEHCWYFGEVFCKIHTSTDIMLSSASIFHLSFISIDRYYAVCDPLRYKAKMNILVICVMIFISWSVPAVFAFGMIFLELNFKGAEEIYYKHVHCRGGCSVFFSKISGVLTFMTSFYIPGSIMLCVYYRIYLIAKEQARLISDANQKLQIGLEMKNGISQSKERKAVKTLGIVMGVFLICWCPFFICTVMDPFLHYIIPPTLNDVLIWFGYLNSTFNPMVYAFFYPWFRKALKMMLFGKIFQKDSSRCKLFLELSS
#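 Assay system: CHO-derived RD-HGA16 cells stably expressing human TAAR1 plus Gα16. Timing: 140 s kinetic read after compound, 140 s after agonist. Technique: kinetic Fluo-8 calcium fluorescence measurement. Measure: % inhibition of agonist calcium response.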
# TAAR1 ag: human TAAR1 agonism | Q96RJ0 | CHO RD-HGA16 TAAR1, Fluo-8 calcium fluorescence; vehicle wells 0%, saturating PEA agonist 100% | activation, % at 3 µM | 360,000 tested, 0.99% active | AID 624467;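 active = activation above the mean activation of all test compounds in the run plus 3 SD, cut at about 38% in these data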
#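 Benchmarks: low control DMSO, high control PEA (EC100); System: CHO RD-HGA16 cells carrying human TAAR1 plus Gα16; Detection: Fluo-8 fluorescence, 5 s baseline then 140 s kinetic read; Schedule: 17-24 h plating, Fluo-8 75 min 37 °C, 30 min RT; Read-out basis: % activation from peak over basal fluorescence ratio, DMSO-to-PEA scaled.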
# OX1R antag-2: human HCRTR1 antagonism; O43613; CHO/OX1R cells, Fluo-8 calcium fluorescence, orexin A; inhibition, % at 5 µM; 330,000 tested, 0.43% active; AID 434989;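 active = inhibition above its plate's threshold, mean inhibition of all tested compounds on the plate plus 3 SD, cut at about 37% in these data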
# nonsel antag count: nonselective antagonism, TAAR1 counter-screen; shares compounds with TAAR1 antagonist; counterscreen cell line, calcium fluorescence, antagonist mode; inhibition, % at 3 µM; 2,400 tested, 77% active; AID 651780; in the data active = inhibition above about 22%;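 note: CHO-Ga16 host cells stimulated with ATP at an EC80 level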
# TAAR1 ant conf: human TAAR1 antagonism, confirmed | TAAR1-expressing cells, fluorescence antagonist read-out | AID 651785 | inhibition, % at 3 µM | shares compounds with TAAR1 antagonist | 2,400 tested, 40% active; in the data active = inhibition above about 49%;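 note: CHO-Ga16 host cells challenged with agonist PEA near its EC80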
# Ga16 ag counter-1: nonselective Ga16 agonism, counter-screen; shares compounds with TAAR1 antagonist; Ga16-expressing cells, calcium fluorescence, agonist counterscreen; activation, % at 3 µM; 2,400 tested, 18% active; AID 651953; in the data active = activation above about 12%
# TAAR1 ag counter: counter-screen for human TAAR1 antagonists: TAAR1 agonists; hTAAR1 cell line, fluorescence activation, agonist mode; shares compounds with TAAR1 antagonist; activation, % at 3 µM; AID 651955; 2,400 tested, 2% active; in the data active = activation above about 37%;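 note: CHO cells stably expressing TAAR1 with calcium dye readout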
# TAAR1 ag conf: human TAAR1 agonism, confirmed | 2,400 tested, 82% active | shares compounds with TAAR1 ag | activation, % at 3 µM | CHO RD-HGA16 TAAR1, Fluo-8 calcium fluorescence; scaled: DMSO 0%, maximal phenethylamine 100% | AID 651783;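 active = activation above a cutoff set at the run's mean compound activation plus 3 SD, cut at about 39% in these data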
# Ga16 ag counter-2: nonselective agonist in parental cells, TAAR1 agonist counter-screen | AID 651787 | activation, % at 3 µM | 2,400 tested, 50% active | shares compounds with TAAR1 ag | CHO-Ga16 parental, Fluo-8 calcium fluorescence; normalized to maximal ATP response, DMSO zero;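 active = activation above the run cutoff, the mean activation over all tested wells plus 3 SD, cut at about 12% in these data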
# TAAR1 desens: human TAAR1 agonist that also desensitizes the receptor | shares compounds with TAAR1 ag | CHO RD-HGA16 hTAAR1, Fluo-8 calcium, beta-PEA response inhibition | inhibition, % at 3 µM | 2,400 tested, 46% active | AID 651951;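 active = inhibition above the run cutoff, the mean inhibition of all test compounds plus 3 SD, cut at about 49% in these data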;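 note: beta-PEA stimulus applied at its EC80; loss of beta-PEA calcium signal after compound pretreatment read as receptor desensitization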
# Ga16 antag count: nonselective Ga16 antagonist in TAAR1 agonist counter-screen; shares compounds with TAAR1 ag; CHO-Ga16 ATP-induced calcium, Fluo-8 fluorescence; inhibition, % at 3 µM; 2,400 tested, 39% active; AID 651952;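 active = inhibition above the plate's mean compound inhibition plus 3 SD, computed per plate, cut at about 22% in these data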
# Hits are given with their value; 0 = inactive; - = no result shown.
SMILES,OX1R antag-1,CHO parental Ca,TAAR1 antagonist,TAAR1 ag,OX1R antag-2,nonsel antag count,TAAR1 ant conf,Ga16 ag counter-1,TAAR1 ag counter,others
O=C1NCN(c2ccccc2)C12CCN(C(CCc1ccccc1)c1nnnn1Cc1ccccc1)CC2 (stereo not drawn),-,-,0,0,-,-,-,-,-,
O=c1[nH]c2ccccc2n1C1CCN(C(CCc2ccccc2)c2nnnn2C2CCCCC2)CC1 (stereo not drawn),-,-,58,0,-,26,0,0,0,
COc1ccc(NP(=O)(Oc2ccc(Cl)cc2)Oc2ccc(Cl)cc2)cc1OC,0,0,0,0,0,-,-,-,-,
Cc1c(C=C2C(=O)NC(=O)NC2=O)c(=O)n(-c2ccccc2)n1C,0,0,0,0,0,-,-,-,-,
CSCCC(c1nnnn1Cc1ccccc1)N1CCC(n2c(=O)[nH]c3ccccc32)CC1 (stereo not drawn),-,-,70,0,-,22,52,0,0,
Oc1c(Cl)cccc1Cc1cc(Cl)cc(Cl)c1O,-,-,0,0,-,-,-,-,-,
CC(C)(C)n1nnnc1C(CCc1ccccc1)N1CCC(n2c(=O)[nH]c3ccccc32)CC1 (stereo not drawn),-,-,0,0,-,-,-,-,-,
O=C1NCN(c2ccccc2)C12CCN(C(c1nnnn1Cc1ccccc1)C1CC1)CC2 (stereo not drawn),-,-,0,0,-,-,-,-,-,
Cc1cccc(OP(=O)(Nc2cccnc2)Oc2cccc(C)c2)c1,0,0,0,0,0,-,-,-,-,
O=C(C1CCC(=O)N1Cc1ccc(F)cc1)N1CCC2(CC1)OCCO2 (stereo not drawn),0,0,0,0,0,-,-,-,-,
O=C1NC(=O)N(c2ccccc2)C(=O)/C1=C/C=C/c1ccco1,0,0,0,57,0,-,-,-,-,TAAR1 ag conf=0;Ga16 ag counter-2=13;TAAR1 desens=0;Ga16 antag count=0
Cc1c(C(=O)N2CCC3(CC2)OCCO3)sc2ncnc(N3CCN(c4ccccn4)CC3)c12,0,0,61,0,0,28,50,0,0,
O=[N+]([O-])c1ccc(OP(=O)(O)Oc2ccc([N+](=O)[O-])cc2)cc1,-,-,0,0,-,-,-,-,-,
c1ccc(-c2nc3ccccc3nc2-c2ccc(CN3CCC(n4nnc5ccccc54)CC3)cc2)cc1,-,-,51,0,-,0,0,0,0,
COC(=O)C1=C(c2ccc(F)cc2OCc2ccccc2)C[C@@H]2CC[C@H]1N2C(=O)NCc1ccc([N+](=O)[O-])cc1,0,0,58,0,0,27,0,0,0,
Cc1cccc(C)c1-n1nnnc1C(C1CC1)N1CCC(n2c(=O)[nH]c3ccccc32)CC1 (stereo not drawn),-,-,0,0,-,-,-,-,-,
CN1/C(=C\C=C2C(=O)NC(=O)NC2=O)C(C)(C)c2ccccc21,112,41,0,86,0,-,-,-,-,TAAR1 ag conf=0;Ga16 ag counter-2=27;TAAR1 desens=0;Ga16 antag count=25
O=C1NCN(c2ccccc2)C12CCN(C(c1ccccc1)c1nnnn1Cc1ccccc1)CC2 (stereo not drawn),-,-,53,0,-,0,0,0,0,
C=C1[C@@H](C)[C@H]2[C@H](Cc3ccccc3)NC(=O)[C@]23OC(=O)/C=C/[C@H](O)CCC[C@@H](C)C/C=C/[C@H]3[C@@H]1O,0,0,72,0,0,32,55,0,0,
CC(=O)c1ccc2c(c1)C1C(Cl)C(Sc3ccccc3[N+](=O)[O-])CC1C(c1ccccc1)N2 (stereo not drawn),0,0,0,0,0,-,-,-,-,
O=P(Nc1cccnc1)(Oc1ccccc1Cl)Oc1ccccc1Cl,0,0,70,0,0,32,0,0,0,
O=C(/C=C/c1c[nH]c2ccccc12)c1c(O)n(CCc2ccccc2)c(=O)[nH]c1=O,0,0,0,0,0,-,-,-,-,
CSCCC(c1nnnn1-c1c(C)cccc1C)N1CCC(n2c(=O)[nH]c3ccccc32)CC1 (stereo not drawn),-,-,53,0,-,24,55,0,0,
COC(=O)C1=C(c2cccc(OC)c2OC)C[C@@H]2CC[C@H]1N2C(=O)N1CCC(C)CC1,0,0,0,0,0,-,-,-,-,
COc1ccccc1OP(=O)(Nc1ccc(Br)cc1)Oc1ccccc1OC,0,0,78,0,0,30,56,0,0,
SMILES,OX1R antag-1,CHO parental Ca,TAAR1 antagonist,TAAR1 ag,OX1R antag-2,nonsel antag count,TAAR1 ant conf,Ga16 ag counter-1,TAAR1 ag counter,others
CC(=O)C1(c2ccccc2)CCN(C(=O)C2CCC(=O)N(CCc3cccc(F)c3)C2)CC1 (stereo not drawn),0,0,61,0,0,0,0,0,0,
CN1C(=O)/C(=C/C=C/c2ccco2)C(=O)NC1=S,0,0,0,0,0,-,-,-,-,
O=c1[nH]c2ccccc2n1C1CCN(C(CCc2ccccc2)c2nnnn2Cc2ccccc2)CC1 (stereo not drawn),-,-,55,0,-,0,0,0,0,
CCC(=O)OC1CCC2C3CCC4CC(=O)C=CC4(C)C3CCC12C (stereo not drawn),-,-,0,0,-,-,-,-,-,
COC(=O)c1ccc(NC(=O)CSc2nc3ccc(N4C(=O)C5C6C=CC(C6)C5C4=O)cc3s2)cc1 (stereo not drawn),0,0,88,0,0,41,65,17,0,
CSCCC(c1nnnn1C1CCCC1)N1CCC(n2c(=O)[nH]c3ccccc32)CC1 (stereo not drawn),-,-,56,0,-,23,0,0,0,
CC(=O)c1ccc2c(c1)C1C(Cl)C(Sc3ccccc3[N+](=O)[O-])CC1C(c1ccccc1[N+](=O)[O-])N2 (stereo not drawn),0,0,58,0,0,34,0,0,0,
COC(=O)C1=C(c2ccc(Cl)c(C(F)(F)F)c2)C[C@@H]2CC[C@H]1N2C(=O)NC1CCCCC1,0,0,0,0,0,-,-,-,-,
O=P(/C=C1\OCc2ccccc21)(Oc1ccccc1)Oc1ccccc1,-,-,0,0,-,-,-,-,-,
